Results as given in ChEMBL document CHEMBL1124161, “4-Hydroxy-3-quinolinecarboxamides with antiarthritic and analgesic activities” (J Med Chem, 1988).
Calls of active or inactive are those of the source. The calls are words filed in the database; no cut-off is given here.

Experiments:
Mus musculus [1] = test: Analgesic activity against acetic acid induced writhing test in mouse after peroral administration; type: functional; settings: Mus musculus, po; read-out: ED50
Rattus norvegicus [2] = test: Antiinflammatory activity against carrageenan-induced foot edema in rat after peroral administration at 25 mg/kg; IA=Inactive; type: functional, organism-based; design: dose 25 mg/kg
Rattus norvegicus [3] = species: Rattus norvegicus; test: Antiarthritis activity against adjuvant-induced arthritis in rats; type: functional
Outline: (§1)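 Groups of five male Lewis rats, 40–50 days old, given intraplantar injection in right hind paw of 0.6 mg Mycobacterium butyricum in 0.1 mL Bayol 55. Drug given in food from adjuvant day to day 17. Injected and noninjected hind paw volumes measured day 17 against normal controls. ED50 by least-squares curve fitting or Litchfield–Wilcoxon probit.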

Rattus norvegicus [4] = test: Ulcerogenic effect after oral administration (gastric ulcer); type: functional
Outline: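 Groups of eight female rats (120–150 g), fasted 24 h, dosed orally; killed 7 h later and stomachs scored. Ulceration index = (mean ulcer degree × rats with ulcers / number of rats) × 100, ulcers being scores above 0.5. ED100 (index 100, max 300) read graphically.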

Rattus norvegicus [5] = test: Antiinflammatory activity against carrageenan-induced foot edema in rat after peroral administration; type: functional; settings: po
Outline: (§2)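 Groups of eight male Sprague-Dawley rats (150–180 g) dosed orally at the time of subplantar injection of 0.5 mg carrageenin. Paw volume difference measured before and 5 h after injection. Expressed as ED40, estimated graphically or by Litchfield–Wilcoxon probit analysis.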

Rattus norvegicus [6] = test: Anti-arthritis activity against adjuvant-induced arthritis in rats after peroral administration; type: functional; settings: Rattus norvegicus, po; read-out: ED50; outline: as §1
Cyclooxygenase = target: T1, Cyclooxygenase (Bos taurus, UniProt O62664+O62698); test: Inhibition of bovine Prostaglandin G/H synthase in seminal vesicle microsomes in vitro
T1 sequence (O62664 whole entry): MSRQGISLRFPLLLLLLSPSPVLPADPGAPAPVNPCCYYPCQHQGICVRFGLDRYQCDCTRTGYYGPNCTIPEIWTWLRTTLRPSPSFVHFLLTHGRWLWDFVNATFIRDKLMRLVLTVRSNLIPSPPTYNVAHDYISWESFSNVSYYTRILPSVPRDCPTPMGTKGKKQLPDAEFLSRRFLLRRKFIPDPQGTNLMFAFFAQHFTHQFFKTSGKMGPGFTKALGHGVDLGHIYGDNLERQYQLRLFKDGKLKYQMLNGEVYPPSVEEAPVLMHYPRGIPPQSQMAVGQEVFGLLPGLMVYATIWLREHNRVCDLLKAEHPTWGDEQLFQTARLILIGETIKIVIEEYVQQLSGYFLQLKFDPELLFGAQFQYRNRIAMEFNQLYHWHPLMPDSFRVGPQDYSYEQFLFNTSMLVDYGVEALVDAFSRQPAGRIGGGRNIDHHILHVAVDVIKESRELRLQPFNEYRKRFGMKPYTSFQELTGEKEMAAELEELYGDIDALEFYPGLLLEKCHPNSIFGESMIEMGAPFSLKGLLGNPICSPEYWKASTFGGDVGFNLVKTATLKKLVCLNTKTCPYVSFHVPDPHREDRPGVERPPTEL
T1 sequence (O62698 whole entry): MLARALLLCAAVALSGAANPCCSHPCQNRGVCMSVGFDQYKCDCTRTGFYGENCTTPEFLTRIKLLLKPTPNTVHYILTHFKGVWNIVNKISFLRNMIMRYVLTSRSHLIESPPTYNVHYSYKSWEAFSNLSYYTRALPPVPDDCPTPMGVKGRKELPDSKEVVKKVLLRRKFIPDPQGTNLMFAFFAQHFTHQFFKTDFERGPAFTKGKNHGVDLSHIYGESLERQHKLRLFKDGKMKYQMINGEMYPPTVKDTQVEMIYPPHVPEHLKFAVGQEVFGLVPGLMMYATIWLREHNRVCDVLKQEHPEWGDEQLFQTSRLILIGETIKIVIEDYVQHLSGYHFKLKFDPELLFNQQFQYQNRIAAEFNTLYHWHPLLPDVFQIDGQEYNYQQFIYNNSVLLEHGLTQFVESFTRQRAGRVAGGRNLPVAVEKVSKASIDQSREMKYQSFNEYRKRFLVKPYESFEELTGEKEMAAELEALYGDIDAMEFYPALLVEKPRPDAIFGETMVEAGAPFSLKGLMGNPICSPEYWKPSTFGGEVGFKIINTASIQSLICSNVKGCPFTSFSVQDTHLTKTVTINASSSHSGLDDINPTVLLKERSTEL

[7] = target: T2, Polyunsaturated fatty acid 5-lipoxygenase (Rattus norvegicus, UniProt P12527); test: Inhibition of 5-lipoxygenase from rat peritoneal neutrophils in vitro
T2 sequence (P12527 whole entry): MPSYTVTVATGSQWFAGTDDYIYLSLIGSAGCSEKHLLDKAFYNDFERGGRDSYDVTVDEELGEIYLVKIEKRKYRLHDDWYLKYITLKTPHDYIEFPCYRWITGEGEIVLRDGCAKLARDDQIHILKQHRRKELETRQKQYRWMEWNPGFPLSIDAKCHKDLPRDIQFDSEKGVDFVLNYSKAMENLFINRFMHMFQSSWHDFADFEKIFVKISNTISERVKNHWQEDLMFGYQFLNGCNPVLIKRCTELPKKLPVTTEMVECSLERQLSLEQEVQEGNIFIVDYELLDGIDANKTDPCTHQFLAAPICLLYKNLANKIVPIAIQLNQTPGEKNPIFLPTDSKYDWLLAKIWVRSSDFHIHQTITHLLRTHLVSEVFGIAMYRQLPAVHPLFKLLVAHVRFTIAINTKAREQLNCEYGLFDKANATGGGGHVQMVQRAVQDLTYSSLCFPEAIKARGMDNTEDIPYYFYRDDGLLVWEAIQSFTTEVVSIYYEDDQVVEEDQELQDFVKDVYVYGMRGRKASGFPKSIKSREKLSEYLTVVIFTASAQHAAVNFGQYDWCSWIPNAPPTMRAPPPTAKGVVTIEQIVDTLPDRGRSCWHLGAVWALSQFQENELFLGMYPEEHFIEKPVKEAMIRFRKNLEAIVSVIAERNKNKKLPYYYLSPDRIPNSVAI

Rattus norvegicus [8] = test: Ulcerogenic effect after oral administration (intestinal ulcer); type: functional
Outline: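 Nonfasted male rats (150–180 g) killed 24 h after oral dosing, and intestinal ulcers scored. Ulceration index = (mean degree × rats with ulcers / rats) × 100. ED100 (index 100) determined graphically.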

Mus musculus [9] = test: Analgesic activity against acetic acid induced writhing test in mouse after peroral administration at 100 mg/kg; IA=Inactive; type: functional, organism-based; design: dose 100 mg/kg
Outline: (§3)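 Female mice (20–22 g), groups of 10, fasted 7 h; drug given orally 30 min before intraperitoneal injection of 0.2 mL 1% aqueous acetic acid. Stretching/writhing movements counted from minute 5 to 20 after irritant.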

Mus musculus [10] = test: Analgesic activity against acetic acid induced writhing test in mouse after peroral administration at 25 mg/kg; IA=Inactive; type: functional, organism-based; design: dose 25 mg/kg; outline: as §3
Rattus norvegicus [11] = test: Antiinflammatory activity against carrageenan-induced foot edema in rat after oral administration of 20 mg/kg; IA=Inactive; type: functional, organism-based; design: dose 20 mg/kg
Mus musculus [12] = test: Analgesic activity against acetic acid induced writhing test in mouse administered po at 100 mg/kg; IA=Inactive; type: functional, organism-based; design: dose 100 mg/kg; outline: as §3
Rattus norvegicus [13] = test: Antiarthritis activity against adjuvant-induced arthritis in rats administered po at 10 mg/kg; IA=Inactive; type: functional, organism-based; design: dose 10 mg/kg
Rattus norvegicus [14] = test: Antiinflammatory activity against carrageenan-induced foot edema after peroral administration in rat; type: functional; settings: po; outline: as §2
Rattus norvegicus [15] = test: Antiinflammatory activity against carrageenan-induced foot edema in rat after peroral administration of 300 mg/kg; IA=Inactive; type: functional, organism-based; design: dose 300 mg/kg
Mus musculus [16] = test: Analgesic activity against acetic acid induced writhing test in mouse after peroral administration of 100 mg/kg; IA=Inactive; type: functional, organism-based; design: dose 100 mg/kg; outline: as §3
Rattus norvegicus [17] = test: Antiinflammatory activity against carrageenan-induced foot edema in rat after peroral administration of 100 mg/kg; IA=Inactive; type: functional, organism-based; design: dose 100 mg/kg
Rattus norvegicus [18] = test: Antiarthritis activity against adjuvant-induced arthritis in rats administered po at 10 mg/kg; IA= Inactive; type: functional, organism-based; design: dose 10 mg/kg
Rattus norvegicus [19] = test: Antiinflammatory activity against carrageenan-induced foot edema in rat administered po at 100 mg/kg; IA=Inactive; type: functional, organism-based; design: dose 100 mg/kg

## O=C(Nc1nc2ccccc2s1)c1c(C(Cl)Cl)nc2c(C(F)(F)F)cccc2c1O
Mus musculus [1]
  ED50: > 25 mg/kg
Rattus norvegicus [2]
  ED50: inactive

## CCCC(O)c1nc2c(C(F)(F)F)cccc2c(O)c1C(=O)Nc1nccs1 (centres undefined)
Mus musculus [1]
  ED50: 20 mg/kg
Rattus norvegicus [3]
  ED50: ≥ 20 mg/kg

## O=C(Nc1nccs1)c1c(CCl)nc2c(C(F)(F)F)cccc2c1O
Mus musculus [1]
  ED50: 25 mg/kg
Rattus norvegicus [2]
  ED50: inactive

## O=C(Nc1nccs1)c1c(C(Cl)Cl)nc2c(C(F)(F)F)cccc2c1O
Mus musculus [1]
  ED50: 1.1 mg/kg
Rattus norvegicus [4]
  ED100: 270 mg/kg
Rattus norvegicus [5]
  ED40: > 100 mg/kg
Rattus norvegicus [6]
  ED50: 48 mg/kg
Cyclooxygenase
  IC50: 1800 nM
[7]
  IC50: 2000 nM
Rattus norvegicus [8]
  ED100: >500 mg/kg

## CCC(=O)OC(CC)c1nc2c(C(F)(F)F)cccc2c(O)c1C(=O)Nc1ccccn1 (centres undefined)
Rattus norvegicus [6]
  ED50: > 5 mg/kg
Mus musculus [9]
  ED50: inactive

## CC(Cl)(Cl)c1nc2c(C(F)(F)F)cccc2c(O)c1C(=O)Nc1nccs1
Mus musculus [10]
  ED50: inactive

## O=C(Nc1nccs1)c1c(-c2ccccc2)nc2c(C(F)(F)F)cccc2c1O
Mus musculus [1]
  ED50: 50 mg/kg
Rattus norvegicus [11]
  ED50: inactive

## CCC(OC(C)=O)c1nc2c(C(F)(F)F)cccc2c(O)c1C(=O)Nc1nccs1 (centres undefined)
Rattus norvegicus [6]
  ED50: 4 mg/kg
Mus musculus [12]
  ED50: inactive

## O=C(Nc1nccs1)c1c(C(O)C2CCCCC2)nc2c(C(F)(F)F)cccc2c1O (centres undefined)
Rattus norvegicus [13]
  ED50: inactive
Rattus norvegicus [14]
  ED40: > 100 mg/kg
Mus musculus [12]
  ED50: inactive

## O=C(Nc1nccs1)c1cnc2cc(Cl)ccc2c1O
Mus musculus [1]
  ED50: > 100 mg/kg
Rattus norvegicus [15]
  ED50: inactive

## CC(C)C(O)c1nc2c(C(F)(F)F)cccc2c(O)c1C(=O)Nc1nccs1 (centres undefined)
Mus musculus [1]
  ED50: 20 mg/kg
Rattus norvegicus [3]
  ED50: 0.4 mg/kg

## O=C(Nc1ncco1)c1c(C(Cl)Cl)nc2c(C(F)(F)F)cccc2c1O
Mus musculus [1]
  ED50: > 25 mg/kg
Rattus norvegicus [2]
  ED50: inactive

## CCCCc1nc2c(C(F)(F)F)cccc2c(O)c1C(=O)Nc1nccs1
Mus musculus [1]
  ED50: 50 mg/kg
Rattus norvegicus [11]
  ED50: inactive

## Cn1ccnc1NC(=O)c1c(C(F)(F)F)nc2c(C(F)(F)F)cccc2c1O
Mus musculus [16]
  ED50: inactive
Rattus norvegicus [17]
  ED50: inactive

## CC(C)(C)C(O)c1nc2c(C(F)(F)F)cccc2c(O)c1C(=O)Nc1nccs1 (centres undefined)
Mus musculus [1]
  ED50: 50 mg/kg
Rattus norvegicus [14]
  ED40: 4 mg/kg
Rattus norvegicus [6]
  ED50: 1.5 mg/kg

## O=C(Nc1nccs1)c1c(C(O)c2ccccc2)nc2c(C(F)(F)F)cccc2c1O (centres undefined)
Rattus norvegicus [18]
  ED50: inactive
Mus musculus [12]
  ED50: inactive
Rattus norvegicus [19]
  ED40: inactive
